Experimental data reported in ChEMBL document CHEMBL3751813, “Nonpeptidic Amphiphilic Xanthone Derivatives: Structure-Activity Relationship and Membrane-Targeting Properties” (J Med Chem, 2016).
In brackets after ≈: the same amount, converted by molar mass.

Tested on: Staphylococcus aureus
Assay: Antibacterial activity against clinical isolates of Staphylococcus aureus DM4001R after 24 hrs by […]
Assay type: functional
Details: not given

Row | Compound | MIC
1 | CCN(CCO)CCCCOc1cc2oc3cc(OCCCCN(CC)CCO)c(OC)c(CC=C(C)C)c3c(=O)c2c(O)c1CC=C(C)C | 6.25 µg/mL (≈ 8.97 µM)
2 | COc1c(OCCCCN2CCOCC2)cc2oc3cc(OCCCCN4CCOCC4)c(CC=C(C)C)c(O)c3c(=O)c2c1CC=C(C)C | > 50 µg/mL
3 | COc1c(OCCCCn2cncn2)cc2oc3cc(OCCCCn4cncn4)c(CC=C(C)C)c(O)c3c(=O)c2c1CC=C(C)C | > 50 µg/mL
4 | COc1c(OCCCCI)cc2oc3cc(OCCCCI)c(CC=C(C)C)c(OCCCCI)c3c(=O)c2c1CC=C(C)C | > 50 µg/mL
5 | COc1c(OCCCCN2C(=O)c3ccccc3C2=O)cc2oc3cc(OCCCCN4C(=O)c5ccccc5C4=O)c(CC=C(C)C)c(O)c3c(=O)c2c1CC=C(C)C | > 50 µg/mL
6 | COc1c(OCCCCN2CCNCC2)cc2oc3cc(OCCCCN4CCNCC4)c(CC=C(C)C)c(O)c3c(=O)c2c1CC=C(C)C | 6.25 µg/mL (≈ 9.05 µM)
7 | CCCN(CC)CCCCOc1cc2oc3cc(OCCCCN(CC)CCC)c(OC)c(CC=C(C)C)c3c(=O)c2c(O)c1CC=C(C)C | 6.25 µg/mL (≈ 9.02 µM)

Tested on: not listed separately
Assay: Selectivity index, ratio of HC50 for hemolytic activity against New Zealand white rabbit RBC to MIC for clinical isolates of Staphylococcus aureus DM4001
Details: not given

Row | Compound | Selectivity ratio
8 | CCN(CCO)CCCCOc1cc2oc3cc(OCCCCN(CC)CCO)c(OC)c(CC=C(C)C)c3c(=O)c2c(O)c1CC=C(C)C | 5.1
9 | COc1c(OCCCCN2CCNCC2)cc2oc3cc(OCCCCN4CCNCC4)c(CC=C(C)C)c(O)c3c(=O)c2c1CC=C(C)C | 11.5
10 | CCCN(CC)CCCCOc1cc2oc3cc(OCCCCN(CC)CCC)c(OC)c(CC=C(C)C)c3c(=O)c2c(O)c1CC=C(C)C | 5.1

Tested on: Staphylococcus aureus
Assay: Induction of membrane permeabilization in clinical isolates of Staphylococcus aureus DM4001 at MIC by SYTOX green uptake assay
Assay type: functional
Details: not given
Outline: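 Exponential-phase cells washed twice in 20 mM PBS pH 7 and adjusted to OD620 0.09. Given 3 µM SYTOX Green and kept in the dark until fluorescence was stable, then compound added. Fluorescence followed in a stirred cuvette at ex 504/em 523 nm. Melittin 10 µg/mL was the positive control. Run at least twice; one run reported.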

Row | Compound | Activity
11 | CCN(CCO)CCCCOc1cc2oc3cc(OCCCCN(CC)CCO)c(OC)c(CC=C(C)C)c3c(=O)c2c(O)c1CC=C(C)C | 112772 cps
12 | COc1c(OCCCCN2CCOCC2)cc2oc3cc(OCCCCN4CCOCC4)c(CC=C(C)C)c(O)c3c(=O)c2c1CC=C(C)C | 6358 cps
13 | COc1c(OCCCCn2cncn2)cc2oc3cc(OCCCCn4cncn4)c(CC=C(C)C)c(O)c3c(=O)c2c1CC=C(C)C | 1979 cps
14 | COc1c(OCCCCN2CCNCC2)cc2oc3cc(OCCCCN4CCNCC4)c(CC=C(C)C)c(O)c3c(=O)c2c1CC=C(C)C | 24629 cps
15 | CCCN(CC)CCCCOc1cc2oc3cc(OCCCCN(CC)CCC)c(OC)c(CC=C(C)C)c3c(=O)c2c(O)c1CC=C(C)C | 82176 cps

Tested on: Staphylococcus aureus
Assay: Induction of membrane permeabilization in clinical isolates of Staphylococcus aureus DM4001 assessed as ATP leakage at MIC incubated for 10 mins by firefly luciferase based luminometry analysis
Assay type: functional
Details: not given
Outline: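 Exponential-phase cells washed twice in 20 mM PBS pH 7 and set to OD620 0.3. Exposed 10 min at 37 °C, then spun at 4000 rpm for 5 min. Supernatant mixed with luciferase reagent (1 mM DTT, 0.5 mM D-luciferin, 1.25 µg/mL firefly luciferase). Luminescence read over 30 cycles.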

Row | Compound | Activity
16 | CCN(CCO)CCCCOc1cc2oc3cc(OCCCCN(CC)CCO)c(OC)c(CC=C(C)C)c3c(=O)c2c(O)c1CC=C(C)C | 5.027 µM
17 | COc1c(OCCCCN2CCOCC2)cc2oc3cc(OCCCCN4CCOCC4)c(CC=C(C)C)c(O)c3c(=O)c2c1CC=C(C)C | 0.229 µM
18 | COc1c(OCCCCn2cncn2)cc2oc3cc(OCCCCn4cncn4)c(CC=C(C)C)c(O)c3c(=O)c2c1CC=C(C)C | 0.416 µM
19 | COc1c(OCCCCN2CCNCC2)cc2oc3cc(OCCCCN4CCNCC4)c(CC=C(C)C)c(O)c3c(=O)c2c1CC=C(C)C | 3.154 µM
20 | CCCN(CC)CCCCOc1cc2oc3cc(OCCCCN(CC)CCC)c(OC)c(CC=C(C)C)c3c(=O)c2c(O)c1CC=C(C)C | 12.736 µM

Tested on: not listed separately
Assay: Hemolytic activity against New Zealand white rabbit RBC after 1 hr by microplate reader analysis
Assay type: ADME, cell-based, Oryctolagus cuniculus, Erythrocyte
Details: rabbit red blood cells
Outline: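 Rabbit RBCs spun from serum at 3,000 rpm for 10 min and washed twice in PBS. Mixed with compound in DMF at 4% v/v RBCs, 1 h at 37 °C. After centrifugation, hemoglobin in the supernatant read at 576 nm. 2% Triton X-100 was the positive control and 1% DMF the negative control.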

Row | Compound | HC50 at 1 h
21 | CCN(CCO)CCCCOc1cc2oc3cc(OCCCCN(CC)CCO)c(OC)c(CC=C(C)C)c3c(=O)c2c(O)c1CC=C(C)C | 31.8 µg/mL
22 | COc1c(OCCCCN2CCOCC2)cc2oc3cc(OCCCCN4CCOCC4)c(CC=C(C)C)c(O)c3c(=O)c2c1CC=C(C)C | > 200 µg/mL
23 | COc1c(OCCCCn2cncn2)cc2oc3cc(OCCCCn4cncn4)c(CC=C(C)C)c(O)c3c(=O)c2c1CC=C(C)C | > 200 µg/mL
24 | COc1c(OCCCCI)cc2oc3cc(OCCCCI)c(CC=C(C)C)c(OCCCCI)c3c(=O)c2c1CC=C(C)C | > 200 µg/mL
25 | COc1c(OCCCCN2C(=O)c3ccccc3C2=O)cc2oc3cc(OCCCCN4C(=O)c5ccccc5C4=O)c(CC=C(C)C)c(O)c3c(=O)c2c1CC=C(C)C | > 200 µg/mL
26 | COc1c(OCCCCN2CCNCC2)cc2oc3cc(OCCCCN4CCNCC4)c(CC=C(C)C)c(O)c3c(=O)c2c1CC=C(C)C | 72.1 µg/mL
27 | CCCN(CC)CCCCOc1cc2oc3cc(OCCCCN(CC)CCC)c(OC)c(CC=C(C)C)c3c(=O)c2c(O)c1CC=C(C)C | 63.3 µg/mL

Tested on: Staphylococcus aureus
Assay: Antibacterial activity against clinical isolates of methicillin-resistant Staphylococcus aureus DM21455 after 24 hrs by […]
Assay type: functional
Details: DM21455, 24 h

Row | Compound | MIC
28 | CCN(CCO)CCCCOc1cc2oc3cc(OCCCCN(CC)CCO)c(OC)c(CC=C(C)C)c3c(=O)c2c(O)c1CC=C(C)C | 6.25 µg/mL (≈ 8.97 µM)
29 | COc1c(OCCCCN2CCOCC2)cc2oc3cc(OCCCCN4CCOCC4)c(CC=C(C)C)c(O)c3c(=O)c2c1CC=C(C)C | > 50 µg/mL
30 | COc1c(OCCCCn2cncn2)cc2oc3cc(OCCCCn4cncn4)c(CC=C(C)C)c(O)c3c(=O)c2c1CC=C(C)C | > 50 µg/mL
31 | COc1c(OCCCCI)cc2oc3cc(OCCCCI)c(CC=C(C)C)c(OCCCCI)c3c(=O)c2c1CC=C(C)C | > 50 µg/mL
32 | COc1c(OCCCCN2C(=O)c3ccccc3C2=O)cc2oc3cc(OCCCCN4C(=O)c5ccccc5C4=O)c(CC=C(C)C)c(O)c3c(=O)c2c1CC=C(C)C | > 50 µg/mL
33 | COc1c(OCCCCN2CCNCC2)cc2oc3cc(OCCCCN4CCNCC4)c(CC=C(C)C)c(O)c3c(=O)c2c1CC=C(C)C | 12.5 µg/mL (≈ 18.1 µM)
34 | CCCN(CC)CCCCOc1cc2oc3cc(OCCCCN(CC)CCC)c(OC)c(CC=C(C)C)c3c(=O)c2c(O)c1CC=C(C)C | 12.5 µg/mL (≈ 18 µM)

Tested on: Staphylococcus aureus
Assay: Antibacterial activity against clinical isolates of methicillin-resistant Staphylococcus aureus DM9808R after 24 hrs by […]
Assay type: functional
Details: not given

Row | Compound | MIC
35 | CCN(CCO)CCCCOc1cc2oc3cc(OCCCCN(CC)CCO)c(OC)c(CC=C(C)C)c3c(=O)c2c(O)c1CC=C(C)C | 3.12 µg/mL (≈ 4.48 µM)
36 | COc1c(OCCCCN2CCOCC2)cc2oc3cc(OCCCCN4CCOCC4)c(CC=C(C)C)c(O)c3c(=O)c2c1CC=C(C)C | > 50 µg/mL
37 | COc1c(OCCCCn2cncn2)cc2oc3cc(OCCCCn4cncn4)c(CC=C(C)C)c(O)c3c(=O)c2c1CC=C(C)C | > 50 µg/mL
38 | COc1c(OCCCCI)cc2oc3cc(OCCCCI)c(CC=C(C)C)c(OCCCCI)c3c(=O)c2c1CC=C(C)C | > 50 µg/mL
39 | COc1c(OCCCCN2C(=O)c3ccccc3C2=O)cc2oc3cc(OCCCCN4C(=O)c5ccccc5C4=O)c(CC=C(C)C)c(O)c3c(=O)c2c1CC=C(C)C | > 50 µg/mL
40 | COc1c(OCCCCN2CCNCC2)cc2oc3cc(OCCCCN4CCNCC4)c(CC=C(C)C)c(O)c3c(=O)c2c1CC=C(C)C | 6.25 µg/mL (≈ 9.05 µM)
41 | CCCN(CC)CCCCOc1cc2oc3cc(OCCCCN(CC)CCC)c(OC)c(CC=C(C)C)c3c(=O)c2c(O)c1CC=C(C)C | 6.25 µg/mL (≈ 9.02 µM)

Tested on: Bacillus cereus
Assay: Antibacterial activity against clinical isolates of Bacillus cereus ATCC 11778 after 24 hrs by […]
Assay type: functional
Details: ATCC 11778, 24 h

Row | Compound | MIC
42 | CCN(CCO)CCCCOc1cc2oc3cc(OCCCCN(CC)CCO)c(OC)c(CC=C(C)C)c3c(=O)c2c(O)c1CC=C(C)C | 3.12 µg/mL (≈ 4.48 µM)
43 | COc1c(OCCCCN2CCOCC2)cc2oc3cc(OCCCCN4CCOCC4)c(CC=C(C)C)c(O)c3c(=O)c2c1CC=C(C)C | > 50 µg/mL
44 | COc1c(OCCCCn2cncn2)cc2oc3cc(OCCCCn4cncn4)c(CC=C(C)C)c(O)c3c(=O)c2c1CC=C(C)C | > 50 µg/mL
45 | COc1c(OCCCCI)cc2oc3cc(OCCCCI)c(CC=C(C)C)c(OCCCCI)c3c(=O)c2c1CC=C(C)C | 50 µg/mL (≈ 52.3 µM)
46 | COc1c(OCCCCN2C(=O)c3ccccc3C2=O)cc2oc3cc(OCCCCN4C(=O)c5ccccc5C4=O)c(CC=C(C)C)c(O)c3c(=O)c2c1CC=C(C)C | > 50 µg/mL
47 | COc1c(OCCCCN2CCNCC2)cc2oc3cc(OCCCCN4CCNCC4)c(CC=C(C)C)c(O)c3c(=O)c2c1CC=C(C)C | 12.5 µg/mL (≈ 18.1 µM)
48 | CCCN(CC)CCCCOc1cc2oc3cc(OCCCCN(CC)CCC)c(OC)c(CC=C(C)C)c3c(=O)c2c(O)c1CC=C(C)C | 25 µg/mL (≈ 36.1 µM)
